Assay results: article PMC9122039 (Chembiochem : a European journal of chemical biology, 2022)
Where a SMILES comes first, the peptide text is derived from it. The star is where a group is joined. Cbz = O=C(OCc1ccccc1)*

Columns and labels:
Type in all cases: cell-based
[1] = tested on: proteasome (β2 and β5 subunits) in HEK-293T cells; conditions: then 3 at 500 nM 1 h; for increase of proteasome labeling over DMSO treated samples: modulator 25 μM 1 h; for effect of inhibitor on labeling by 3: inhibitor at two concentrations 1 h; for change of proteasome activity: modulator 5 μM 1 h
In short: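 HEK-293T cells pre-treated 1 h with the test compound (stimulators and inhibitors, each at two concentrations) or DMSO. BODIPY-epoxomicin probe then added at 500 nM for 1 h (2 h total). Proteasome bound by the probe is resolved by SDS-PAGE and in-gel fluorescence is scanned. β2 and β5 band signals are quantified and normalised to DMSO; error bars are standard deviation.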

[2] = tested on: proteasome in HEK-293T cells; assay: Flow cytometry with probe 3; conditions: modulator 1 h, then 3 for 1 h, rinsed with PBS
In short: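 HEK-293T cells get the test compound (stimulator or inhibitor) for 1 h. The BODIPY-epoxomicin probe is then added and incubated another hour. Cells are pelleted and rinsed with PBS to remove unreacted probe. Probe fluorescence is measured by flow cytometry against DMSO-treated samples.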

[3] = tested on: proteasome in HEK-293T cells; assay: Confocal microscopy with probe 3; conditions: modulator 25 μM 1 h, then 3 at 500 nM 1 h, PBS wash
In short: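 HEK-293T cells on poly-D-lysine-coated glass coverslip chambers; test compound (proteasome stimulator or inhibitor) at 25 μM for 1 h, then BODIPY-epoxomicin probe at 500 nM for another hour. PBS wash removes extracellular or unbound probe. Controls: DMSO plus probe (basal activity) and DMSO without probe. Imaged by confocal in bright field and BodipyFL green channel, with overlay.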

Compound	increase of proteasome labeling over DMSO treated samples [1]	effect of inhibitor on labeling by 3 [1]	change of fluorescent signal of 3 over DMSO treated samples (flow cytometry) [2]	change of proteasome activity [1]	change of intracellular fluorescent signal of 3 (confocal microscopy) [3]
CCCCC/C=C\C/C=C\C/C=C\C/C=C\CCCC(=O)Nc1ccc(O)cc1 [AM-404]	at least 40%	–	–	–	–
epoxomicin	–	prevented the binding of (3)	–	–	–
Clc1ccc(COC(Cn2ccnc2)c2ccc(Cl)cc2Cl)c(Cl)c1 (stereo not drawn) [MO, Miconazole]	at least 40%	–	increase	significant increase in activity	remarkable increase in fluorescent signal
CC(C)C[C@@H](C=O)NC(=O)[C@H](CC(C)C)NC(=O)[C@H](CC(C)C)NC(=O)OCc1ccccc1 [MG-132] (Cbz-Leu-Leu-Leu-aldehyde)	–	prevented the binding of (3)	decrease	–	significantly decreased the signal
CN1CCN(CCCN2c3ccccc3Sc3ccc(C(F)(F)F)cc32)CC1 [TFP, trifluoperazine]	at least 40%	–	increase	significant increase in activity	–
